Experimental data from different studies.
Protocols differ between the studies behind these lines.
Target: Mitogen-activated protein kinase 1 (MAPK1, Homo sapiens, UniProt P28482)

N[C@H]1CCN(c2nccc(-c3cnn4ncccc34)n2)C1 — remaining binding (binding; 1 µM): 100%
c1cncc(-c2cccc(Nc3nccc(NC4CCCCC4)n3)c2)c1 — remaining binding (binding, competition with immobilised ligand; 10 µM): 92%
C[C@H]1CCN(c2nccc(-c3cnn4ncccc34)n2)C1 — remaining binding (binding; 1 µM): 100%
O=C(c1ccc(Nc2nccc(-c3cc4ccccc4s3)n2)cc1)N1CCC(N2CCCC2)CC1 — remaining binding (binding, competition with immobilised ligand; 1 µM): 100%
CN(c1nccc(-c2cnn3ncccc23)n1)C1CC1 — remaining binding (binding; 1 µM): 100%
O=C(c1ccc(Nc2ncc(Cl)c(-c3ccc(Cl)s3)n2)cc1)N1CCC(N2CCCC2)CC1 — remaining binding (binding, competition with immobilised ligand; 1 µM): 100%
CO[C@@H](C)c1c(Nc2ccc([C@H](N(C)C(=O)C3CCS(=O)(=O)CC3)C(F)(F)F)cc2)cnc2cc(Cl)nn12 — remaining binding (cell-free assay, competition with immobilised ligand; 1 µM): 100%
FC(F)(F)Oc1cccc(-c2cnc3ccc(-c4ccncc4)nn23)c1 — remaining binding (cell-free assay, competition with immobilised ligand; 5 µM): 100%
CC1CCCN1c1nccc(-c2cnn3ncccc23)n1 (stereo not shown) — remaining binding (binding; 1 µM): 95%
O=C(c1ccc(Nc2ncc(Cl)c(-c3cc4ccccc4s3)n2)cc1)N1CCC(N2CCCC2)CC1 — remaining binding (binding, competition with immobilised ligand; 1 µM): 100%
Cc1c(C(=O)O)cc(-c2ccc(C3CCNCC3)cc2)c2ccc(-c3ccc(C(F)(F)F)cc3)cc12 — remaining binding (binding, competition with immobilised ligand; 1 µM): 100%
CN(C)c1nccc(-c2cnn3ncccc23)n1 — remaining binding (binding; 1 µM): 100%
CNC(=O)Nc1ccc2c(c1)[C@@]1(CC2)OC(=O)N(CC(=O)N(Cc2ccc(F)cc2)[C@@H](C)C(F)(F)F)C1=O — remaining binding (cell-free assay, competition with immobilised ligand; 1 µM): 91%
COc1cnc(Nc2cccc(S(N)(=O)=O)c2)nc1N1CCN(c2ccccc2)C(=O)C1 — remaining binding (binding, competition with immobilised ligand; 1 µM): 100%
C[C@H](c1cccc(C#N)c1)n1cc(Cl)cc(C(N)=O)c1=N — remaining binding (cell-free assay, competition with immobilised ligand; 1 µM): 93%
COc1ncc2cc3ccccc3nc2c1C#N — remaining binding (cell-free assay, competition with immobilised ligand; 5 µM): 100%
Cn1nc(C(F)(F)F)cc1-c1cnc(N2CCc3cc(S(=O)(=O)Nc4c(F)cc(Cl)cc4F)cc(N4CCCC4=O)c32)nc1 — remaining binding (cell-free assay, competition with immobilised ligand; 1 µM): 100%
CN(CCCC(F)(F)F)c1nccc(-c2cnn3ncccc23)n1 — remaining binding (binding; 1 µM): 100%
CCCOc1ccc([C@@H]2[C@@H](C(=O)O)[C@H](c3ccc4c(c3)OCO4)CN2CC(=O)Nc2c(CC)cccc2CC)cc1 — remaining binding (cell-free assay, competition with immobilised ligand; 1 µM): 100%
O=C(NCC1CCOCC1)c1n[nH]cc1NC(=O)c1c(F)cccc1F — remaining binding (binding, competition with immobilised ligand; 1 µM): 87%
CSc1cccnc1N1CCN(Cc2nc3ccccc3[nH]2)CC1 — remaining binding (cell-free assay, competition with immobilised ligand; 1 µM): 93%
COc1cnc(Nc2cccc(S(N)(=O)=O)c2)nc1N1CCN(c2ccccc2)CC1 — remaining binding (binding, competition with immobilised ligand; 1 µM): 100%
